Assay [1] addresses T1, Catenin beta-1 (Homo sapiens) (UniProt P35222).
T1 sequence (whole entry): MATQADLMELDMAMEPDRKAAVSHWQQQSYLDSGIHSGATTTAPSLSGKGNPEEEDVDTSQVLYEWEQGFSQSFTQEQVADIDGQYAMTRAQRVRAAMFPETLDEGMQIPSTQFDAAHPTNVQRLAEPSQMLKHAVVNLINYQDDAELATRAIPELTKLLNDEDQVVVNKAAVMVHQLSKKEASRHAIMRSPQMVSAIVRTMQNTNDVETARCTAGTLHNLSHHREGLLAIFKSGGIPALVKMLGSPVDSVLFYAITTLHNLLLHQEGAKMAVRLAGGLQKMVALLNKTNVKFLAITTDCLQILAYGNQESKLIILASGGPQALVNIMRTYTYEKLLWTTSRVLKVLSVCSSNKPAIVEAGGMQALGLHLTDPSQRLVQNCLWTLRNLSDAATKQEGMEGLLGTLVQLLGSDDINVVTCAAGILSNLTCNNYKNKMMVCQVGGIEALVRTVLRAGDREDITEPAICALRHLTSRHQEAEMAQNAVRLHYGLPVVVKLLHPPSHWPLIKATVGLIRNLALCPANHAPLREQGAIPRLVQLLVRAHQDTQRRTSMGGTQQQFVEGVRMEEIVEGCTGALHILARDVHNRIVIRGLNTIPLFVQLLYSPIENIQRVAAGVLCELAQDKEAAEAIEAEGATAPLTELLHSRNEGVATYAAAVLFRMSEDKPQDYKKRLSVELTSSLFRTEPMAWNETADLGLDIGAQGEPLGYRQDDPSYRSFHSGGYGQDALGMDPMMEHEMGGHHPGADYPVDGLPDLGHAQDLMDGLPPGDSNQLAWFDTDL
In words: Inhibition of beta-catenin expressed in human SW480 cells by luciferase reporter gene assay. A general note: Reporter assays use an easily measured gene product as a stand-in for the process of interest.

In assay [2] the test system is HeLa. In words: Inhibition of mitosis in human HeLa cells assessed as G2 checkpoint inhibition by ELISA. Type of assay: functional, cell-based. Put shortly: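 ELISA immunoassay in HeLa cells. Paclitaxel and vinblastine (each 1 µg/mL) were control inhibitors. Five fixed concentrations were tested (10, 2, 0.4, 0.08, 0.016 µg/mL). Inhibition and survival are given as % of controls.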

The test system of assay [3] is MDA-MB-231. In words: Inhibition of histone deacetylase expressed in human MDA-MB-231 cells. It is filed as cell-based. In outline: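 Cell extracts from MDA-MB-231 breast carcinoma served as enzyme source. Trichostatin A at 250 nM was the reference inhibitor. Test concentrations were 10, 2, 0.4, 0.08 and 0.016 µg/mL. Data are % inhibition relative to controls.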

The subject of assay [4] is MDA-MB-231. In words: Cytotoxicity against human MDA-MB-231 cells after 48 hrs by sulforhodamine B assay. It is filed as functional. Particulars: MDA-MB-231, 48 h; for CC50: read-out: LC50 (the source's name). Put shortly: (§1)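 Cells seeded at 5×10^3 per well in RPMI and allowed to attach for 18 h in drug-free medium. Samples were added in 3:7 DMSO/H2O, with highest concentration 100 µM, and exposed for 48 h. Cells were fixed with cold TCA at 4 °C for 60 min, stained with 0.4% SRB and solubilized in Tris. OD was read at 490 nm. GI50, TGI and LC50 came from automated analysis following the NCI protocol.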
For orientation: Sulforhodamine B stains cellular protein and so reports cell mass.

The target of assay [5] is Epidermal growth factor receptor (Homo sapiens) (UniProt P00533). In words: Inhibition of EGFR expressed in human HeLa cells at 10 ug/mL by AP1-luciferase reporter gene assay relative to control. Type of assay: cell-based. In outline: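 AP1-luc stably transfected HeLa cells were grown in DMEM/10% FBS at 20,000 cells/well and set for 24 h. They were treated with 1% DMSO vehicle or compound (10, 2, 0.4, 0.08, 0.016 µg/mL) before stimulation with EGF at 25 ng/mL. Control inhibitor was AG-1478 at 20 µM. Survival was checked by calcein-AM (0.1 µM, 30 min, 37 °C), then luciferase read by luminescence. Values are % of control.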

In assay [6] the test system is HT-29. In words: Cytotoxicity against human HT-29 cells after 48 hrs by sulforhodamine B assay. Type of assay: functional. Particulars: HT-29, 48 h. Put shortly: as §1
Assay [7] concerns A549. In words: Cytotoxicity against human A549 cells after 48 hrs by sulforhodamine B assay. It is filed as functional. Particulars: A549, 48 h; for CC50: read-out: LC50 (the source's name). In outline:
as §1

For assay [8], the target named is Hypoxia-inducible factor 1-alpha (Homo sapiens) (UniProt Q16665). In words: Inhibition of HIF1alpha expressed in human HeLa cells at 10 ug/mL by HIF1-luciferase reporter gene assay relative to control. Type of assay: cell-based. Put shortly: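 HIF1-luc stably transfected HeLa cells were plated at 20,000 cells/well and set for 24 h. They were pretreated 30 min with 1% DMSO vehicle or compound (10, 2, 0.4, 0.08, 0.016 µg/mL), then given 50 µM deferoxamine as hypoxia mimetic for 24 h. Survival was measured by calcein-AM fluorescence (0.1 µM, 30 min, 37 °C), followed by luciferase luminescence. Reported as % of control.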

Active and inactive are the calls of the source. No cut-off for these calls is given here.

Chain of Epidermal growth factor receptor (Homo sapiens) (P00533 whole entry): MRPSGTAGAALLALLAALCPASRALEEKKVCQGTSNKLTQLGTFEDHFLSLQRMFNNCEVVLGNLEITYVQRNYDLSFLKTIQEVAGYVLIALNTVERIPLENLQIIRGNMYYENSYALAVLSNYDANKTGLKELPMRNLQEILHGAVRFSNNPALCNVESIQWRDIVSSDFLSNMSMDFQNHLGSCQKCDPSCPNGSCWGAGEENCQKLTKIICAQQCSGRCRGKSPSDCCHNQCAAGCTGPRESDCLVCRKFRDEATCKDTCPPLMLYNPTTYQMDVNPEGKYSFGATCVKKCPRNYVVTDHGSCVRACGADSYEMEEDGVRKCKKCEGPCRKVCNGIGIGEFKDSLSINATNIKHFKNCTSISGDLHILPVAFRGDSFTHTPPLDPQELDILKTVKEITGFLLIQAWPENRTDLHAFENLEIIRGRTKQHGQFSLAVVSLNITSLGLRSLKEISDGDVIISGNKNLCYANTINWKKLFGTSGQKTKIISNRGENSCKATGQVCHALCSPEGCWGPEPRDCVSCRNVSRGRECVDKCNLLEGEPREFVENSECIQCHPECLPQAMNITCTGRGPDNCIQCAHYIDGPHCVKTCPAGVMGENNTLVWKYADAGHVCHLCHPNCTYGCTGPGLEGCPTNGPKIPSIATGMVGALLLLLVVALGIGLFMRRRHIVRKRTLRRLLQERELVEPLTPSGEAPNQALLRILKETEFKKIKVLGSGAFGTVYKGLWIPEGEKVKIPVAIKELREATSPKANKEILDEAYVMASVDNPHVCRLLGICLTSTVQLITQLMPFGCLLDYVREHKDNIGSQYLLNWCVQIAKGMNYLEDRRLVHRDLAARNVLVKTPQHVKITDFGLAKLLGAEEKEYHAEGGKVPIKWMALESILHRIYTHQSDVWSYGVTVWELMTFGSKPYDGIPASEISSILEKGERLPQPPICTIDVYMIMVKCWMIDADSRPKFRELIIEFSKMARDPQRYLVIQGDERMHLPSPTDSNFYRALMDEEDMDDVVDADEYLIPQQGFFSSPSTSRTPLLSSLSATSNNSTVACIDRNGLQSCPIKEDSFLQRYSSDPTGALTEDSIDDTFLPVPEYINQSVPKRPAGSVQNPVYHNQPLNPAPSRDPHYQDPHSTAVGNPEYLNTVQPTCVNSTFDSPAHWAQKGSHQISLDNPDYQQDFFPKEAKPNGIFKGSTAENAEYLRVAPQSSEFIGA
Chain of Hypoxia-inducible factor 1-alpha (Homo sapiens) (Q16665 whole entry, looked up): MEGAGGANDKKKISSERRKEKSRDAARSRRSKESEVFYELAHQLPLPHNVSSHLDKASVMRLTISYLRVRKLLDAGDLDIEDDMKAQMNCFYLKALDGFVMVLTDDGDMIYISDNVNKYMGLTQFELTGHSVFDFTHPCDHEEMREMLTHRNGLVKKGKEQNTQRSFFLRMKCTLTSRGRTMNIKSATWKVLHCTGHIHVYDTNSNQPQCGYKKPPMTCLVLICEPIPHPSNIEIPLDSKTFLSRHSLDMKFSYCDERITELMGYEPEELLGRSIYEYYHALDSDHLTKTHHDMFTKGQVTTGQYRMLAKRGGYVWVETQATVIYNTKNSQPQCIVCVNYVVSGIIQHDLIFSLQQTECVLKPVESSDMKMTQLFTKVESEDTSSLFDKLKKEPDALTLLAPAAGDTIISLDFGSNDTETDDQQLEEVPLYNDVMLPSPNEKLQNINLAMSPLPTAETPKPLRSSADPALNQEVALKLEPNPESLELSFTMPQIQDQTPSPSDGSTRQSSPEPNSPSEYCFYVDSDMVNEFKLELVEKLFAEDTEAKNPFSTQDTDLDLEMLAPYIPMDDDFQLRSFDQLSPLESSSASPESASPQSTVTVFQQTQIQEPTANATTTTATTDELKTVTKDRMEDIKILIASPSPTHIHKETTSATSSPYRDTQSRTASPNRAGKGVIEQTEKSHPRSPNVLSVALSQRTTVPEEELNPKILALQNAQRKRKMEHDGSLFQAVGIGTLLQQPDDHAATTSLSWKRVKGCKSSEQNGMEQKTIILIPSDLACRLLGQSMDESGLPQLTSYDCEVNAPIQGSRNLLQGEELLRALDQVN

For the compound `COC(=O)[C@@H]1C[C@H]2c3ccccc3N3C(=N)C(C)(C)N1[C@@H]23`, the result in assay [1], in assay [2] and in assay [3] was inactive.

In general, GI50 refers to the concentration at which growth is held to half of that of the control. Low readings indicate more potent growth inhibition, high ones less potent growth inhibition. What is called TGI is the concentration giving total growth inhibition. Lower therefore signals greater sensitivity of the cells. For orientation: inhibition means the change of the read-out against control, counted positive when it falls. High values mean strong suppression, low ones little suppression. As for `COC(=O)[C@@H]1C[C@@]2(Br)c3ccccc3N3C(=N)[C@H](C(C)(C)C)N1[C@H]32`, the results for the concentration for 50% growth inhibition (GI50) in assay [4], in assay [6] and in assay [7] were 17.6 µM, above 100 µM and above 100 µM, respectively. Moreover, the TGI in assay [4] was 25.5 µM; in assay [6], above 100 µM; in assay [7] it was above 100 µM. Moreover, the values for the CC50 in assay [4] and in assay [7] were 25.5 µM and above 100 µM, respectively. In addition, the result in assay [1], in assay [2] and in assay [3] was inactive. Further, the inhibition in assay [5] amounted to 0%; in assay [8], 70%. For the same compound, the LC50 (concentration killing 50% of cells) in assay [6] was above 100 µM.

`COC(=O)[C@@H]1C[C@@]2(Br)c3cc(Br)ccc3N3C(=N)[C@H](C(C)(C)C)N1[C@H]32`: the concentration for 50% growth inhibition (GI50) in assay [4], in assay [6] and in assay [7] was above 100 µM throughout. Further, the total growth inhibition concentration (TGI) in assay [4], in assay [6] and in assay [7] was above 100 µM each time. Moreover, the CC50 in assay [4] and in assay [7] was above 100 µM in each case. Besides, the outcome in assay [1], in assay [2] and in assay [3] was inactive. Also, the inhibition amounted to 0% in assay [5] and 73% in assay [8]. The same compound came in with an LC50 (concentration killing 50% of cells) in assay [6] above 100 µM.

`COC(=O)[C@@H]1C[C@@]2(CC=C(C)C)c3ccccc3N3C(=N)[C@H](c4ccccc4)N1[C@H]32`: the GI50 in assay [4], in assay [6] and in assay [7] was above 100 µM in each case. Besides, the concentration for total growth inhibition (TGI) in assay [4], in assay [6] and in assay [7] was above 100 µM each time. The CC50 in assay [4] and in assay [7] was above 100 µM in each case. Moreover, the result in assay [1], in assay [2] and in assay [3] was inactive. Besides, the inhibition in assay [5] was 13%; in assay [8], 78%. Besides, in assay [6], the LC50 (concentration killing 50% of cells) is above 100 µM.

Consider `COC(=O)[C@@H]1C[C@@]2(Br)c3cc(Br)ccc3N3C(=N)C4(CCCCC4)N1[C@H]32`, for which the figures for the GI50 in assay [4], in assay [6] and in assay [7] were 6.21 µM, 7.45 µM and 7.24 µM, respectively. For the same compound, the TGI in assay [4] was 8.49 µM; in assay [6], 9.31 µM; in assay [7], 10.8 µM. For the same compound, the CC50 was above 100 µM in assay [4] and 16.1 µM in assay [7]. The outcome in assay [1], in assay [2] and in assay [3] was inactive. For the same compound, the inhibition in assay [5] was found to be 83%. For the same compound, in assay [6], the LC50 (concentration killing 50% of cells) was 14.1 µM.

Regarding `COC(=O)[C@@H]1C[C@@]2(Br)c3cc(Br)ccc3N3C(=N)C(C)(C)N1[C@H]32`, the 50% growth inhibitory concentration (GI50) in assay [4], in assay [6] and in assay [7] was above 100 µM throughout. Moreover, the concentration for total growth inhibition (TGI) in assay [4], in assay [6] and in assay [7] was above 100 µM each time. Also, the CC50 in assay [4] and in assay [7] was above 100 µM throughout. In addition, the outcome in assay [1], in assay [2] and in assay [3] was inactive. For the same compound, the inhibition in assay [5] was 45%; in assay [8], 55%. This compound also showed an LC50 (concentration killing 50% of cells) in assay [6] above 100 µM.

As for `C=CC[C@@]12C[C@@H](C(=O)OC)N3[C@@H]1N(C(=N)C31CCCCC1)c1ccccc12`, the figures for the concentration for 50% growth inhibition (GI50) in assay [4], in assay [6] and in assay [7] were 23.5 µM, 22.4 µM and 23.3 µM, respectively. For the same compound, the TGI in assay [4] was 24.6 µM; in assay [6], 23.5 µM; in assay [7], 24.1 µM. Besides, the CC50 in assay [4] is 25.7 µM; in assay [7] it was 25.2 µM. The outcome in assay [1], in assay [2] and in assay [3] was inactive. Also, the inhibition in assay [5] stood at 52%. This compound also showed an LC50 (concentration killing 50% of cells) in assay [6] of 25.2 µM.

As to `COC(=O)[C@@H]1C[C@]2(CC=C(C)C)c3ccccc3N3C(=N)[C@@H](Cc4ccccc4)N1[C@@H]32`, the results for the GI50 in assay [4], in assay [6] and in assay [7] were 9.39 µM, above 100 µM and 12 µM, respectively. The TGI in assay [4] is 24.1 µM; in assay [6] it was above 100 µM; in assay [7], 24.1 µM. Further, the CC50 in assay [4] and in assay [7] was 24.1 µM each time. In addition, the outcome in assay [1], in assay [2] and in assay [3] was inactive. Further, the inhibition stood at 0% in assay [5] and 61% in assay [8]. For the same compound, the LC50 (concentration killing 50% of cells) in assay [6] was above 100 µM.

Turning to `COC(=O)[C@@H]1C[C@@]2(CC=C(C)C)c3ccccc3N3C(=N)[C@H](C(C)(C)C)N1[C@H]32`, the GI50 is 15.2 µM in assay [4], above 100 µM in assay [6] and above 100 µM in assay [7]. The total growth inhibition concentration (TGI) was 26.2 µM in assay [4], above 100 µM in assay [6] and above 100 µM in assay [7]. The CC50 was 26.2 µM in assay [4] and above 100 µM in assay [7]. For the same compound, the result in assay [1], in assay [2] and in assay [3] was inactive. In addition, the inhibition in assay [5] was found to be 0%; in assay [8], 83%. Further, the LC50 (concentration killing 50% of cells) in assay [6] is above 100 µM.

On to `COC(=O)[C@@H]1C[C@H]2c3ccccc3N3C(=N)C4(CCCCC4)N1[C@@H]23`, for which, in assay [1], the result was inactive. For the same compound, in assay [6], halving of growth (GI50) required 9.23 µM, the LC50 (concentration killing 50% of cells) stood at 9.23 µM and the total growth inhibition concentration (TGI) turned out to be 9.23 µM. Further, in assay [2], the result was inactive. In addition, in assay [7], it took 9.23 µM to inhibit growth by half (GI50), the concentration for total growth inhibition (TGI) amounted to 9.23 µM and the CC50 worked out at 9.23 µM. Further, the outcome in assay [3] was inactive.

`COC(=O)[C@@H]1C[C@@]2(CC=C(C)C)c3ccccc3N3C(=N)[C@H](Cc4ccccc4)N1[C@H]32`: the 50% growth inhibitory concentration (GI50) is above 100 µM in assay [4], 20.2 µM in assay [6] and 22.1 µM in assay [7]. Further, the TGI in assay [4] is above 100 µM; in assay [6] it was 24.1 µM; in assay [7], 24.1 µM. Further, the results for the CC50 in assay [4] and in assay [7] were above 100 µM and 24.1 µM, respectively. Besides, the result in assay [1], in assay [2] and in assay [3] was inactive. The inhibition in assay [5] came out at 20%; in assay [8], 78%. In addition, the LC50 (concentration killing 50% of cells) in assay [6] was found to be 24.1 µM.
